Reference: ChEMBL document CHEMBL1158096, “Cytotoxic triterpenoids from the leaves of Microtropis fokienensis” (J Nat Prod, 2006)
In brackets after ≈: the same amount, converted by molar mass. Activity calls are given as the source filed them. The rule behind the calls is not given here.

Legend:
[1] = system: A549; test: Cytotoxicity against human A549 cells after 3 days by MTT method; format: functional, cell-based
How it was run: (§1)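 Freshly trypsinized cells seeded at 5000-10 000 per well; compounds added from DMSO stocks. After 3 days in culture, attached cells incubated with MTT ([…], 1 h), solubilized in DMSO, absorbance read at 550 nm. IC50 = concentration reducing cell growth by 50%. Mean of two to three separate experiments, each in triplicate.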

[2] = system: MDA-MB-231; test: Cytotoxicity against human MDA-MB-231 cells after 3 days by MTT method; format: functional, cell-based; how it was run: as §1
[3] = system: MCF7; test: Cytotoxicity against human MCF7 cells after 3 days by MTT method; format: functional, cell-based; how it was run: as §1
[4] = system: Hep 3B2; test: (§2) Cytotoxicity against human Hep3B cells after 3 days by MTT method; format: functional, cell-based; how it was run: as §1
[5] = system: HepG2; test: (§3) Cytotoxicity against human Hep G2 cells after 3 days by MTT method; format: functional, cell-based; how it was run: as §1
[6] = as §2; format: functional, cell-based, Hep 3B2; settings: 72 h; how it was run: as §1
[7] = as §3; format: functional, cell-based; settings: HepG2, 72 h; how it was run: as §1

Compound	Activity [1]	Activity [2]	Activity [3]	Activity [4]	Activity [5]	IC50 [6]	IC50 [7]
O=c1c(O)c(-c2ccc(O)cc2)oc2cc(O)cc(O)c12	inactive	inactive	inactive	inactive	inactive	–	–
CC1(C)CC[C@@]23CC[C@]4(C)[C@@](C=C[C@@H]5[C@@]6(C)CC[C@H](O)C(C)(C)[C@@H]6CC[C@]54C)(OC2)[C@@H]3C1	inactive	inactive	inactive	inactive	inactive	–	–
C[C@H]1[C@H](C)CC[C@@]23CC[C@@]4(C)[C@]5(C)CC[C@@H]6[C@](C)(CC[C@H](O)[C@@]6(C)CO)[C@H]5CC(=O)[C@]4(OC2)[C@H]13 [MICROFOKIENOXANE C]	inactive	inactive	inactive	–	–	4.5 µg/mL (≈ 9.52 µM)	3.8 µg/mL (≈ 8.04 µM)
C=C(CO)[C@@H]1CC[C@]2(C)CC[C@]3(C)[C@H](CC[C@@H]4[C@@]5(C)CC[C@H](O)C(C)(C)[C@@H]5CC[C@]43C)[C@@H]12	inactive	inactive	inactive	inactive	inactive	–	–
CO[C@@H]1C=C2[C@@H]3[C@@H](C)[C@H](C)CC[C@]3(C)CC[C@@]2(C)[C@]2(C)CC[C@H]3C(C)(C)[C@@H](O)CC[C@]3(C)[C@@H]12	inactive	inactive	inactive	inactive	inactive	–	–
C[C@H]1[C@H](C)CC[C@@]23CC[C@]4(C)[C@@](C=C[C@@H]5[C@@]6(C)CC[C@H](O)C(C)(C)[C@@H]6CC[C@]54C)(OC2)[C@H]13	inactive	inactive	inactive	inactive	inactive	–	–
COC(=O)/C=C/c1ccc(O)cc1	inactive	inactive	inactive	inactive	inactive	–	–
CO[C@@H]1C=C2[C@@H]3[C@@H](C)[C@H](C)CC[C@]3(CO)CC[C@@]2(C)[C@]2(C)CC[C@H]3C(C)(C)[C@@H](O)CC[C@]3(C)[C@@H]12	inactive	inactive	inactive	inactive	–	–	4.6 µg/mL (≈ 9.73 µM)
C[C@H]1[C@H](C)CC[C@@]23CC[C@]4(C)[C@@](C=C[C@@H]5[C@@]6(C)CC[C@H](O)[C@@](C)(CO)[C@@H]6CC[C@]54C)(OC2)[C@H]13	inactive	inactive	inactive	inactive	inactive	–	–
C[C@H]1[C@H](C)CC[C@]2(CO)CC[C@]3(C)C(=CC[C@@H]4[C@@]5(C)CC[C@H](O)C(C)(C)[C@@H]5CC[C@]43C)[C@H]12	inactive	inactive	inactive	inactive	inactive	–	–
Oc1cc(O)c2c(c1)O[C@H](c1ccc(O)c(O)c1)[C@H](O)C2	inactive	inactive	inactive	inactive	inactive	–	–
CC1(C)C(=O)CC[C@]2(C)[C@H]3C=C[C@]45OC[C@@]6(CC[C@](C)(CO)C[C@H]64)CC[C@@]5(C)[C@]3(C)CC[C@@H]12	inactive	inactive	inactive	inactive	inactive	–	–
C=C(CO)[C@@H]1CC[C@]2(CO)CC[C@]3(C)[C@H](CC[C@@H]4[C@@]5(C)CC[C@H](O)C(C)(C)[C@@H]5CC[C@]43C)[C@@H]12	inactive	inactive	inactive	inactive	inactive	–	–
C[C@H]1[C@H](C)CC[C@]23CO[C@@]4(C=C[C@@H]5[C@@]6(C)CC[C@H](O)C(C)(C)[C@@H]6CC[C@@]5(C)[C@]4(C)C[C@@H]2O)[C@H]13	inactive	inactive	inactive	inactive	inactive	–	–
